The record followed here is ChEMBL document CHEMBL1149778, “Synthesis of some novel 2,4-disubstituted thiazoles as possible antimicrobial agents” (2008).

The test system of assay [1] is Bacillus subtilis. Briefly: Antibacterial activity against Bacillus subtilis assessed as zone of inhibition after 16 to 18 hrs by serial plate dilution method. Format: functional. The method, boiled down:
(§1)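 Agar well diffusion: 20 ml agar per dish seeded with bacterial suspension, excess decanted, dishes held 1 h at 37 °C. Wells punched, compounds in DMSO added at their MIC levels, DMSO wells as control. Zone of inhibition measured.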

Assay [2] deals with Talaromyces marneffei. Nature of the assay: Antifungal activity against Penicillium marneffei by serial plate dilution method. Format: functional.
In assay [3] the test system is Aspergillus fumigatus. Nature of the assay: Antifungal activity against Aspergillus fumigatus NCIM No.902 assessed as zone of inhibition by serial plate dilution method. Format: functional. The method, boiled down:
(§2)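 Sabouraud agar (peptone, D-glucose, agar; pH 5.7), 20 ml per dish, lawned with a saline spore suspension from a loopful of fungus. Excess decanted, plates dried 1 h at 37 °C. Wells punched and compounds in DMSO added, DMSO as control. Triplicate plates, 37 °C for 3-4 days; inhibition-zone diameter measured.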

Assay [4] has as its system Staphylococcus aureus. Briefly: Antibacterial activity against Staphylococcus aureus ATTC 25923 after 16 to 18 hrs by serial plate dilution method. Format: functional. The method, boiled down:
(§3)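 MIC by broth serial dilution: compound serially diluted in Mueller-Hinton broth, tubes adjusted to […] with phosphate buffer. Standardized bacterial suspension inoculated, incubated 16-18 h at 37 °C. MIC read as the lowest concentration with no visible growth.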

The subject of assay [5] is Talaromyces marneffei. Briefly: Antifungal activity against Penicillium marneffei assessed as zone of inhibition by serial plate dilution method. Format: functional. In a few lines: as §2
In assay [6] the test system is Bacillus subtilis. Briefly: Antibacterial activity against Bacillus subtilis after 16 to 18 hrs by serial plate dilution method. It is filed as functional. In a few lines: as §3
The test system of assay [7] is Escherichia coli. Briefly: Antibacterial activity against Escherichia coli ATTC 25922 after 16 to 18 hrs by serial plate dilution method. Format: functional. The note with it: ATCC25922. The method, boiled down:
as §3

Assay [8] concerns Pseudomonas aeruginosa. Nature of the assay: Antibacterial activity against Pseudomonas aeruginosa ATTC 27853 assessed as zone of inhibition after 16 to 18 hrs by serial plate dilution method. It is filed as functional, ATCC27853. In a few lines: as §1
Assay [9] relates to Aspergillus fumigatus. Briefly: Antifungal activity against Aspergillus fumigatus NCIM No.902 by serial plate dilution method. Format: functional.
Assay [10] concerns Staphylococcus aureus. Briefly: Antibacterial activity against Staphylococcus aureus ATTC 25923 assessed as zone of inhibition after 16 to 18 hrs by serial plate dilution method. It is filed as functional. In a few lines: as §1
Assay [11] concerns Aspergillus flavus. Nature of the assay: Antifungal activity against Aspergillus flavus NCIM No.524 assessed as zone of inhibition by serial plate dilution method. Format: functional. In a few lines:
as §2

Assay [12] concerns Trichophyton mentagrophytes. Nature of the assay: Antifungal activity against Trichophyton mentagrophytes by serial plate dilution method. It is filed as functional.
For assay [13], the system named is Trichophyton mentagrophytes. Briefly: Antifungal activity against Trichophyton mentagrophytes assessed as zone of inhibition by serial plate dilution method. Format: functional. The method, boiled down: as §2
Assay [14] concerns Aspergillus flavus. Nature of the assay: Antifungal activity against Aspergillus flavus NCIM No.524 by serial plate dilution method. Format: functional.
In assay [15] the test system is Escherichia coli. Briefly: Antibacterial activity against Escherichia coli ATTC 25922 assessed as zone of inhibition after 16 to 18 hrs by serial plate dilution method. It is filed as functional, ATCC25922. The method, boiled down: as §1
Assay [16] has as its system Pseudomonas aeruginosa. Briefly: Antibacterial activity against Pseudomonas aeruginosa ATTC 27853 after 16 to 18 hrs by serial plate dilution method. Format: functional. The note with it: ATCC27853. In a few lines:
as §3

Each structure is given as a SMILES string. In brackets after ≈: the same amount, converted by molar mass. Bounds are passed on as bounds.

Broadly, the MIC is the lowest concentration that inhibits growth of the organism. A higher MIC goes with a need for much substance. For the compound `Clc1cc(Cl)c(Cl)c(-c2nc(CN3CCCCC3)cs2)c1`, the “inhibition zone (IZ)” value is given as 16 mm in assay [1]; less than 10 mm in assay [3]; less than 10 mm in [5]; 11 mm in [8]; 16 mm in [10]; less than 10 mm in [11]. The “inhibition zone (IZ)” value in assay [13] and in [15] was less than 10 mm each time. Besides, the MIC in assay [2] stood at 25 µg/mL (≈ 69.1 µM); in assay [4], 6.25 µg/mL (≈ 17.3 µM); in [6], 6.25 µg/mL (≈ 17.3 µM); in assay [7], 25 µg/mL (≈ 69.1 µM); in assay [9], 25 µg/mL (≈ 69.1 µM); in assay [12] it was 25 µg/mL (≈ 69.1 µM). Moreover, the minimum inhibitory concentration (MIC) came out at 25 µg/mL (≈ 69.1 µM) in assay [14] and 12.5 µg/mL (≈ 34.6 µM) in [16].
As to `O=[N+]([O-])c1ccc(-c2csc(N/N=C/c3cc(Cl)cc(Cl)c3Cl)n2)cc1`, the “inhibition zone (IZ)” value in [1] is reported as 16 mm; in assay [3], less than 10 mm; in assay [5] it was less than 10 mm; in assay [8], less than 10 mm; in assay [10], 16 mm; in assay [11], less than 10 mm. Moreover, the “inhibition zone (IZ)” value in assay [13] and in assay [15] was less than 10 mm each time. Moreover, the minimum inhibitory concentration (MIC) was found to be 25 µg/mL (≈ 58.5 µM) in assay [2]; 6.25 µg/mL (≈ 14.6 µM) in [4]; 6.25 µg/mL (≈ 14.6 µM) in [6]; 25 µg/mL (≈ 58.5 µM) in [7]; 25 µg/mL (≈ 58.5 µM) in assay [9]; 25 µg/mL (≈ 58.5 µM) in assay [12]. Besides, the minimum inhibitory concentration (MIC) in assay [14] and in assay [16] was 25 µg/mL (≈ 58.5 µM) in each case.
`Clc1cc(Cl)c(Cl)c(-c2nc(-c3ccc(-c4ccccc4)cc3)cs2)c1`: the “inhibition zone (IZ)” value in assay [1] was determined as 11 mm; in assay [3] it was 16 mm; in [5] it was 16 mm; in assay [8] it was 11 mm; in assay [10], 11 mm; in assay [11], 16 mm. The entries for the “inhibition zone (IZ)” value in [13] and in assay [15] were 16 mm and less than 10 mm, respectively. Besides, the MIC is 6.25 µg/mL (≈ 15 µM) in assay [2]; 12.5 µg/mL (≈ 30 µM) in [4]; 12.5 µg/mL (≈ 30 µM) in assay [6]; 25 µg/mL (≈ 60 µM) in assay [7]; 6.25 µg/mL (≈ 15 µM) in assay [9]; 6.25 µg/mL (≈ 15 µM) in assay [12]. Further, the MIC was determined as 6.25 µg/mL (≈ 15 µM) in [14] and 12.5 µg/mL (≈ 30 µM) in assay [16].
As to `Cc1cc(C)nc(SCc2csc(-c3cc(Cl)cc(Cl)c3Cl)n2)n1`, the “inhibition zone (IZ)” value is recorded as 16 mm in [1]; less than 10 mm in [3]; 16 mm in assay [5]; 16 mm in assay [8]; 16 mm in assay [10]; 16 mm in assay [11]. Also, the “inhibition zone (IZ)” value in assay [13] is given as less than 10 mm; in assay [15], 16 mm. In addition, the MIC in [2] came to 6.25 µg/mL (≈ 15 µM); in [4] it was 6.25 µg/mL (≈ 15 µM); in assay [6], 6.25 µg/mL (≈ 15 µM); in assay [7], 6.25 µg/mL (≈ 15 µM); in assay [9], 25 µg/mL (≈ 60 µM); in [12], 25 µg/mL (≈ 60 µM). For the same compound, the MIC in assay [14] and in assay [16] was 6.25 µg/mL (≈ 15 µM) each time.
As for `NC(=O)c1cc(-c2csc(N/N=C/c3cc(Cl)cc(Cl)c3Cl)n2)ccc1O`, the “inhibition zone (IZ)” value in assay [1] amounted to 16 mm; in assay [3] it was 11 mm; in [5], 11 mm; in assay [8], 16 mm; in assay [10] it was 16 mm; in assay [11], 11 mm. Also, the “inhibition zone (IZ)” value turned out to be 11 mm in assay [13] and 16 mm in assay [15]. For the same compound, the MIC was found to be 12.5 µg/mL (≈ 28.3 µM) in assay [2]; 6.25 µg/mL (≈ 14.1 µM) in assay [4]; 6.25 µg/mL (≈ 14.1 µM) in [6]; 6.25 µg/mL (≈ 14.1 µM) in assay [7]; 12.5 µg/mL (≈ 28.3 µM) in assay [9]; 12.5 µg/mL (≈ 28.3 µM) in assay [12]. The values for the MIC in [14] and in assay [16] were 12.5 µg/mL (≈ 28.3 µM) and 6.25 µg/mL (≈ 14.1 µM), respectively.
As for `Clc1cc(Cl)c(Cl)c(/C=N/Nc2nc(-c3cccnc3)cs2)c1`, the “inhibition zone (IZ)” value in assay [1] is given as 10 mm; in assay [3], 16 mm; in assay [5], 16 mm; in assay [8], 11 mm; in assay [10], less than 10 mm; in assay [11], 16 mm. The “inhibition zone (IZ)” value in assay [13] was found to be 16 mm; in assay [15], 11 mm. For the same compound, the MIC in [2] came to 6.25 µg/mL (≈ 16.3 µM); in assay [4] it was 25 µg/mL (≈ 65.2 µM); in [6] it was 12.5 µg/mL (≈ 32.6 µM); in [7], 12.5 µg/mL (≈ 32.6 µM); in [9], 6.25 µg/mL (≈ 16.3 µM); in [12], 6.25 µg/mL (≈ 16.3 µM). Moreover, the minimal inhibitory concentration (MIC) was found to be 6.25 µg/mL (≈ 16.3 µM) in assay [14] and 12.5 µg/mL (≈ 32.6 µM) in [16].
For the compound `Clc1cc(Cl)c(Cl)c(-c2nc(-c3cccnc3)cs2)c1`, the “inhibition zone (IZ)” value is 11 mm in [1]; 16 mm in [3]; 16 mm in [5]; less than 10 mm in assay [8]; 11 mm in assay [10]; 16 mm in assay [11]. Moreover, the results for the “inhibition zone (IZ)” value in [13] and in [15] were 16 mm and 11 mm, respectively. Besides, the minimum inhibitory concentration (MIC) came out at 6.25 µg/mL (≈ 18.3 µM) in [2]; 12.5 µg/mL (≈ 36.6 µM) in assay [4]; 12.5 µg/mL (≈ 36.6 µM) in assay [6]; 12.5 µg/mL (≈ 36.6 µM) in assay [7]; 6.25 µg/mL (≈ 18.3 µM) in [9]; 6.25 µg/mL (≈ 18.3 µM) in [12]. For the same compound, the MIC in assay [14] stood at 6.25 µg/mL (≈ 18.3 µM); in assay [16], 25 µg/mL (≈ 73.2 µM).
Regarding `CSc1ccc(-c2csc(N/N=C/c3cc(Cl)cc(Cl)c3Cl)n2)cc1`, the “inhibition zone (IZ)” value in assay [1] is recorded as 16 mm; in assay [3], 16 mm; in assay [5], less than 10 mm; in assay [8], 16 mm; in assay [10], 16 mm; in assay [11], less than 10 mm. The “inhibition zone (IZ)” value in assay [13] and in assay [15] was 16 mm in each case. Besides, the MIC in assay [2] stood at 25 µg/mL (≈ 58.3 µM); in [4], 6.25 µg/mL (≈ 14.6 µM); in assay [6] it was 6.25 µg/mL (≈ 14.6 µM); in assay [7] it was 6.25 µg/mL (≈ 14.6 µM); in [9], 6.25 µg/mL (≈ 14.6 µM); in assay [12], 6.25 µg/mL (≈ 14.6 µM). Besides, the MIC was 25 µg/mL (≈ 58.3 µM) in assay [14] and 6.25 µg/mL (≈ 14.6 µM) in assay [16].
